Active and inactive are the calls of the source. The rule behind the calls is not given here.
What was measured:
Aminopeptidase N [1] = target: T1, Aminopeptidase N (Sus scrofa, UniProt P15145); assay: Inhibition of pig kidney APN using L-Leu-p-nitroanilide as substrate incubated for 5 mins prior to substrate addition measured after 30 mins by UV/VIS spectrophotometry
T1 sequence (P15145 whole entry): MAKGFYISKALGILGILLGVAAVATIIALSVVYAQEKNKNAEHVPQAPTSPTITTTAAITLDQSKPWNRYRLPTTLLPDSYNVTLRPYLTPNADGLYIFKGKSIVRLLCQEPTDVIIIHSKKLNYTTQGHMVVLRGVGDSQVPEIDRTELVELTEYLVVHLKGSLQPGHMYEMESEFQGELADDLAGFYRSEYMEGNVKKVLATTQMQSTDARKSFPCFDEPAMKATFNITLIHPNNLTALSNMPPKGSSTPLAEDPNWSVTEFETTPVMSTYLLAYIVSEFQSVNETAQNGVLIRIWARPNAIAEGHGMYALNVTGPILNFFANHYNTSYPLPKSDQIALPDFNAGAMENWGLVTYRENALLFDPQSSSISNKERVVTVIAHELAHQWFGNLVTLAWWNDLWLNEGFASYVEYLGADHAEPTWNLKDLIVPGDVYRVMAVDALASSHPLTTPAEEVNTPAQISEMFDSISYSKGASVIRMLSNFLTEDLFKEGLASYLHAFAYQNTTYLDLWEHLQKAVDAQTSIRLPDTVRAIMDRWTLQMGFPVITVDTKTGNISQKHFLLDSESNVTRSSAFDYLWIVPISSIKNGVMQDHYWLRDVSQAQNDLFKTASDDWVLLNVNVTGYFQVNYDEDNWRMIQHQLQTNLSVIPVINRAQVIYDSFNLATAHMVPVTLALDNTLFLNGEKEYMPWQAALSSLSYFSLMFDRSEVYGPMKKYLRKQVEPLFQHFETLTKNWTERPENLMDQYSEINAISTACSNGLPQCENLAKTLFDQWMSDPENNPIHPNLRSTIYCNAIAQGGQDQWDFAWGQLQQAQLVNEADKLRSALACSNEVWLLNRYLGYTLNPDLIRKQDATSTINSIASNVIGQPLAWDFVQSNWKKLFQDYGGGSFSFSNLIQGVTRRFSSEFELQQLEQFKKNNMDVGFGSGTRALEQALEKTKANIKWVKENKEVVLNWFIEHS
Summary of the method: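 Porcine kidney microsomal APN, 6 μg/mL final, in 50 mM PBS pH 7.2 with 0.5% DMSO final. Inhibitor and enzyme preincubated 5 min at room temperature. Percent inhibition from control and zero-setting OD; IC50 calculated.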

[2] = target: 72 kDa type IV collagenase (Homo sapiens, UniProt P08253); assay: Inhibition of recombinant MMP2 using succinylated gelatin as substrate incubated for 10 mins prior to substrate addition measured after 1 hr by UV/VIS spectrophotometry
72 kDa type IV collagenase, sequence (P08253 whole entry): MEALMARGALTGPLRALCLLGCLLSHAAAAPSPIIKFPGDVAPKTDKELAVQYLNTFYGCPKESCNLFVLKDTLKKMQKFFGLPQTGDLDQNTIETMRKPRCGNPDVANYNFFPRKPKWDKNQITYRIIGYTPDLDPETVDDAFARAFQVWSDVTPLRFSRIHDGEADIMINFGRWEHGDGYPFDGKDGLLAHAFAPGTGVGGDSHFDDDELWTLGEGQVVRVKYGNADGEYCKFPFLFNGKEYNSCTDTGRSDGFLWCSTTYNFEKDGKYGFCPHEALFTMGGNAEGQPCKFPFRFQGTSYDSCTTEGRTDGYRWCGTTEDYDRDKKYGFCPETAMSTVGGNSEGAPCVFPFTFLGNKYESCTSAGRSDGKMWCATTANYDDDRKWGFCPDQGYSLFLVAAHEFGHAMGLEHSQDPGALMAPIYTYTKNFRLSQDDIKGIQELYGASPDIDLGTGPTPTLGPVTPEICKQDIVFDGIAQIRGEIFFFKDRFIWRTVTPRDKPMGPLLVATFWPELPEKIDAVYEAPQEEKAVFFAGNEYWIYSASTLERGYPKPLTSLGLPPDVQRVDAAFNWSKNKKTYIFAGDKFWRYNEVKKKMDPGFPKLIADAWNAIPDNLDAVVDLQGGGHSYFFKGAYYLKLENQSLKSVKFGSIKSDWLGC
Summary of the method: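 Recombinant MMP-2 and compound, both in 50 mM sodium borate pH 8.5, held 10 min at 37 °C. Succinylated gelatin then added for 60 min at 37 °C. Free amines developed with 0.03% picrylsulfonic acid, 20 min at room temperature, read at 450 nm. Inhibition from control and zero-setting OD; IC50 calculated; three assays, SD <10% of means.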

[3] = Antiproliferative activity against human ES2 cells after 48 hrs by MTT assay; assay type: functional, cell-based; details: ES-2, 48 h
Summary of the method: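 ES-2 cells grown in RPMI-1640 with 10% FBS, seeded 8000 per well and left to adhere 10 h. Compounds then added at a range of concentrations in the same medium with 0.1% DMSO, 48 h at 37 °C in CO2. MTT added for 4 h; formazan dissolved in DMSO, read at 590 nm. Inhibition from control and zero-setting OD; IC50 calculated; three assays.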

ES2 [4] = assay: Antimetastatic activity against human ES2 cells assessed as inhibition of migration through transwell chamber without matrigel coating at 100 ug/mL after 3 hrs by crystal voilet staining; assay type: functional, cell-based
Summary of the method: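 Uncoated transwell inserts. Upper chamber holds compound at 100 µg/mL in RPMI-1640 with 1% FBS, 0.1% DMSO final, plus ES-2 cells (60000 per well). Migration 3 h at 37 °C in CO2. Upper-side cells swabbed away; migrated cells fixed and stained with 0.1% crystal violet, extracted with 33% acetic acid, read at 595 nm. Rate uses treated, control and blank OD. Repeated ≥3 times in triplicate.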

Aminopeptidase N [5] = target: Aminopeptidase N (Homo sapiens, UniProt P15144); assay: Inhibition of APN in human ES2 cell surface using L-Leu-p-nitroanilide as substrate incubated for 5 mins prior to substrate addition measured after 1 hr by UV/VIS spectrophotometry
Aminopeptidase N (Homo sapiens, UniProt P15144), sequence (P15144 whole entry): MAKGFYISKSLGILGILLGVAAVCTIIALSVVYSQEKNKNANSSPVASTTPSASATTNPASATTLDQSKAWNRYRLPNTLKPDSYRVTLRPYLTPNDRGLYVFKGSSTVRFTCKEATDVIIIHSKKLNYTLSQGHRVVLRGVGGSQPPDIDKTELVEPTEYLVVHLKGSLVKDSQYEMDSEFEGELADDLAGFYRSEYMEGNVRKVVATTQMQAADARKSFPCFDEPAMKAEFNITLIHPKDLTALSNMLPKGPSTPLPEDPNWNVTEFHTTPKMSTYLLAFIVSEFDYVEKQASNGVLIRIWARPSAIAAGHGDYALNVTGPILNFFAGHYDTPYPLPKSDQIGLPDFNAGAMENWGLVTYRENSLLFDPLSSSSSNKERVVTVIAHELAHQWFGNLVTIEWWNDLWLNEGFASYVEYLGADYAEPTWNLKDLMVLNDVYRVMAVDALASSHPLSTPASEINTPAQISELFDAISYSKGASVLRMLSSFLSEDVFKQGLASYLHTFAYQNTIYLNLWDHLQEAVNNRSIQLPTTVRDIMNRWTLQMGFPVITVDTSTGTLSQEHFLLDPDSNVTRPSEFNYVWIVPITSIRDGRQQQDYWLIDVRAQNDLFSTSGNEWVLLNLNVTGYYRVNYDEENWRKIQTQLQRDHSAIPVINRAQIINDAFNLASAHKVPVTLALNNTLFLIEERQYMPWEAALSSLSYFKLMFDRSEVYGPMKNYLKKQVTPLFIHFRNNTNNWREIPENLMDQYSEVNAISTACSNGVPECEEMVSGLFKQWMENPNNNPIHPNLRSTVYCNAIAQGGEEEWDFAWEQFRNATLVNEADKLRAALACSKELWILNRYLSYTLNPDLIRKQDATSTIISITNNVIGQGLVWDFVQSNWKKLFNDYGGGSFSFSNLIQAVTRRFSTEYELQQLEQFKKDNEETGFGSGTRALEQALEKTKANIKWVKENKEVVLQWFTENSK
Summary of the method: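 Enzyme source: intact ES-2 cells, 2 × 10^5 per well, in 10 mM PBS pH 7.4 with 0.1% DMSO final. Inhibitors preincubated with cells 5 min at room temperature. L-Leu-p-nitroanilide then added, 1 h at 37 °C. Inhibition from control and zero-setting OD; IC50 calculated; mean ± SD of three assays.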

[6] = Antimetastatic activity against human ES2 cells assessed as inhibition of invasion through transwell chamber with matrigel coating at 10 to 100 ug/mL after 8 hrs by crystal voilet staining relative to control; assay type: functional
Summary of the method: (§1)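 ES-2 cells (100,000 per insert) in RPMI-1640 with 1% FBS placed on Matrigel inserts rehydrated 2 h; lower chamber RPMI-1640 with 10% FBS. Compound at 10 and 100 μg/mL with 0.1% DMSO final added to upper chamber. Invasion 8 h at 37 °C in CO2. Non-invading cells swabbed off; remaining cells fixed and crystal-violet stained, counted in five random ×100 fields per insert. At least three experiments, triplicates.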

ES2 [7] = assay: Antimetastatic activity against human ES2 cells assessed as inhibition of invasion through transwell chamber with matrigel coating after 8 hrs by crystal voilet staining; assay type: functional, cell-based; summary of the method: as §1

Compound | IC50 (Aminopeptidase N [1]) [µM] | also measured
CC(C)C[C@H](NC(=O)NC1CCCCC1)C(=O)NO | > 100 | 
CC(C)[C@H](NC(=O)NCc1ccccc1)C(=O)NO | 17 | 
CC(C)C[C@H](NC(=O)OCc1ccccc1)C(=O)NO | 9.1 | 
O=C(NCCc1ccccc1)N[C@@H](Cc1ccccc1)C(=O)NO | 6.5 | 
O=C(N[C@@H](Cc1ccccc1)C(=O)NO)N[C@@H](Cc1ccccc1)C(=O)NO | > 100 | 
O=C(NCc1ccccc1)N[C@@H](Cc1ccccc1)C(=O)NO | 5.6 | IC50 [2]: > 500 µM; IC50 [3]: 510 µM; inhibition (ES2 [4]): inactive; IC50 (Aminopeptidase N [5]): 16 µM
CC[C@H](C)[C@H](NC(=O)NC(C)(C)C)C(=O)NO | > 100 | 
CC(C)(C)NC(=O)N[C@@H](Cc1ccccc1)C(=O)NO | > 100 | 
CC(C)C[C@H](NC(=O)OCCc1ccccc1)C(=O)NO | 18 | 
O=C(CNC(=O)NCCc1ccccc1)NO | 52 | 
CC(C)C[C@H](NC(=O)NCCc1ccccc1)C(=O)NO | 1.1 | IC50 [2]: > 500 µM; IC50 [3]: 96 µM; inhibition (ES2 [4]): inactive; inhibition (INH) [6]: 55%; inhibition (ES2 [7]): Dose-dependent effect; IC50 (Aminopeptidase N [5]): 5.1 µM
CSCC[C@H](NC(=O)NCc1ccccc1)C(=O)NO | 3.8 | IC50 [2]: > 500 µM; IC50 [3]: > 1000 µM; IC50 (Aminopeptidase N [5]): 22 µM
CC(C)C[C@H](NC(=O)N[C@@H](CC(C)C)C(=O)NO)C(=O)NO | > 100 | 
CC(C)C[C@H](NC(=O)NC(C)(C)C)C(=O)NO | > 100 | 
CC(C)C[C@H](NC(=O)[C@@H](O)[C@H](N)Cc1ccccc1)C(=O)O [UBENIMEX] |  | IC50 [3]: 490 µM
CC[C@H](C)[C@H](NC(=O)NCCc1ccccc1)C(=O)NO | > 100 | 
C[C@H](NC(=O)NCCc1ccccc1)C(=O)NO | 21 | 
CC(C)[C@H](NC(=O)NCCc1ccccc1)C(=O)NO | > 100 | 
CSCC[C@H](NC(=O)NC(C)(C)C)C(=O)NO | > 100 | 
C[C@H](NC(=O)NCc1ccccc1)C(=O)NO | 21 | 
CC(C)(C)NC(=O)NCC(=O)NO | > 100 | 
O=C(CNC(=O)NCc1ccccc1)NO | 32 | 
C[C@H](NC(=O)NC(C)(C)C)C(=O)NO | > 100 | 
CSCC[C@H](NC(=O)NCCc1ccccc1)C(=O)NO | > 100 | 
CC[C@H](C)[C@H](NC(=O)NCc1ccccc1)C(=O)NO | 4.1 | IC50 [2]: > 500 µM; IC50 [3]: 770 µM; inhibition (ES2 [4]): inactive; IC50 (Aminopeptidase N [5]): 39 µM
CC(C)[C@H](NC(=O)NC(C)(C)C)C(=O)NO | > 100 | 
